Values joined by “and” are separate entries in the source; they are usually repeats but may differ in a detail not shown here. Equal values may be shown once.
Experiments:
individuals with obesity = type: in vivo, human
HG-CD34+ stem cells = assay: ROS production in CD34+ stem cells; type: cell-based, human; conditions: n=3
[1] = Portal vein and arterialized lactate after oral metformin; type: in vivo, human; conditions: 90 minutes after 1000 mg oral
[2] = metformin vs placebo crossover in DM and chronic heart failure; type: in vivo, human; conditions: 2 g/day, 3 months vs placebo
[3] = Serum uteroglobin before and after metformin monotherapy; type: in vivo, human; conditions: after 12 months monotherapy; before 14.43±0.97; n=20
human heart = assay: Metformin uptake in the human heart by PET scanning; type: in vivo
[4] = test system: human hepatocytes (HepG2); assay: GDF15 and FGF21 expression in hepatocytes; type: cell-based; conditions: 2 mM, up to 24-h
[5] = Intrajejunal metformin with or without bile exclusion or TCA, T2DM; type: in vivo, human; conditions: 1 g intrajejunal; endogenous bile included
[6] = test system: patients with type 2 diabetes; assay: Network meta-analysis of antidiabetic medications on blood pressure; design: species or system human; conditions: frequentist random-effects network meta-analysis, 192 studies
[7] = 42-h fast crossover trial with or without metformin; type: in vivo, human; conditions: 1 g twice daily for a week
glucokinase [8] = molecular target: T1, glucokinase (Homo sapiens, UniProt P35557); conditions: type 2 diabetes (n=190); cited from earlier work
T1 sequence (P35557 1-465): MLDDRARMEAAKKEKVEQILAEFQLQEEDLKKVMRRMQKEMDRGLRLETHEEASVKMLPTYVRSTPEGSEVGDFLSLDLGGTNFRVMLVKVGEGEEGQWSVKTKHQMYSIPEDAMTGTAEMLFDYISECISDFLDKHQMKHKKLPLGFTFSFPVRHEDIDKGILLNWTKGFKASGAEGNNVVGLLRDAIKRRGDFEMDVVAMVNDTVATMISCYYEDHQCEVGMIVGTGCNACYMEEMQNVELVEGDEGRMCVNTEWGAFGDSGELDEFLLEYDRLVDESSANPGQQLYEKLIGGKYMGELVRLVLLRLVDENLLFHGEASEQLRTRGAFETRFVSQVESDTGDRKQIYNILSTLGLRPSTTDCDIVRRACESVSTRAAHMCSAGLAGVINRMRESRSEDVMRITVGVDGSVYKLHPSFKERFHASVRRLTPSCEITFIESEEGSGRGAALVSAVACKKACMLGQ

glucokinase [9] = molecular target: T1, glucokinase; assay: Simplici-T1 Phase 1b/2 trial; type: in vivo
[10] = Insulin icodec vs IGlar U100 26-week phase 2 trial; type: in vivo, human
Summary of the method: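 Randomized, double-blind, double-dummy, treat-to-target phase 2 trial lasting 26 weeks. Participants were insulin-naïve adults with T2D and HbA1c 7.0-9.5% on metformin ± DPP4i, randomized 1:1 (n=247). Starting doses were 70 U once weekly or 10 U once daily, titrated weekly to a pre-breakfast SMBG target of 3.9-6.0 mmol/L. The primary endpoint was HbA1c change from baseline to week 26; FPG and mean weekly dose over the last two weeks were secondary.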

[11] = stated as background; cited from earlier work
DIO C57/B6 mice = assay: gastric emptying and weight in DIO mice; type: in vivo, mouse; conditions: 14-day
[12] = DIO mice under 50% dietary restriction, indirect calorimetry; type: in vivo, mouse
[13] = test system: individuals with type 2 diabetes; assay: insulin icodec PK/PD trial; design: species or system human; conditions: in vivo
[14] = test system: mouse and human primary PaSC and immortalized imPaSC; assay: Signalling and gene expression in pancreatic stellate cells; type: cell-based; conditions: Met 0.1-10 mM
[15] = test system: diabetic patients with chronic heart failure; type: in vivo, human; conditions: metformin 2 g/day for 3 months
[16] = test system: human ventricular cardiac fibroblasts (HCF); assay: Human ventricular cardiac fibroblasts, mRNA expression by RT-qPCR; type: cell-based; conditions: TGF-β treatment; p<0.01

liraglutide
change in heart rate during the 1-year treatment phase (individuals with obesity; liraglutide 3.0 mg/day, with or without exercise, PLA -0.7): 3.7 min⁻¹
systolic and diastolic BP during the 1-year treatment phase (individuals with obesity; no group differences): decreased
HG-induced production of ROS (HG-CD34+ stem cells): significant reduction

CN(C)C(=N)N=C(N)N [metformin]
increase of lactate concentration, arterialized blood [1]: 2%
increase of lactate concentration, portal vein ([1]; n=8 cirrhotic participants): 23%
GLP-1 and peptide YY during meal test [2]: increased
serum uteroglobin [3]: 16.47 ± 1.33 ng/mL
metformin uptake in healthy human hearts (human heart): no uptake
increase of FGF21 mRNA [4]: 12 fold
increase of GDF15 mRNA [4]: 4 fold
plasma glucose iAUC 0-180 min [5]: 516 ± 46 mmol·min/L
systolic blood pressure, mean difference compared to placebo [6]: -1.21 mmHg
serum FGF21 ([7]; without 146 ± 30): 156 ± 29 ng/mL
serum GDF15 ([7]; without 607 ± 89): 1004 ± 61 ng/mL

CCCO[C@H]1CC[C@H](N(C(=O)Nc2ncc(SCC(=O)O)s2)C2CCCCC2)CC1 [TTP399]
A1C vs placebo (glucokinase [8]): −0.9%
plasma β-hydroxybutyrate or urine ketones vs placebo (glucokinase [9]; 12 weeks): no significant or clinically relevant increases
severe hypoglycemia (glucokinase [9]; 12 weeks): No incidents
improvement of TIR 70-180 vs placebo (glucokinase [9]; Part 1 (n=19)): 12%
A1C vs placebo, trial product estimand (glucokinase [9]; Part 2 (n=85), 12 weeks): -0.32% and -0.3%
improvement of (daytime) TIR (glucokinase [9]; Part 2, ITT): 8%
responders (glucokinase [9]; Part 2, placebo 12%): 42%

Insulin icodec
estimated treatment ratio of weekly dose vs IGlar U100 ([10]; 95% CI 0.69, 0.94): 0.81
estimated treatment difference HbA1c vs IGlar U100 ([10]; 95% CI -0.38, 0.02): -0.18%
estimated treatment difference FPG vs IGlar U100 ([10]; 95% CI -0.66, 0.23): -0.22 mmol/L
estimated mean HbA1c at week 26 ([10]; baseline 8.1 icodec, 8.0 IGlar U100): 6.7%
estimated mean FPG at week 26 ([10]; in vivo): 6.84 mmol/L
estimated mean weekly insulin dose, last two weeks ([10]; in vivo): 229 U/week
level 2 and 3 hypoglycaemia ([10]; on-treatment period): 53 events per 100 patient years of exposure
estimated mean change in HbA1c from baseline ([10]; week 26): -1.33 %-points
terminal half-life [11]: ~ 196 hours

CC[C@H](C)[C@H](NC(=O)[C@H](CC(C)C)NC(=O)[C@H](Cc1c[nH]c2ccccc12)NC(=O)[C@H](CCC(N)=O)NC(=O)[C@@H](NC(=O)[C@H](Cc1ccccc1)NC(=O)[C@H](C)NC(=O)[C@H](CCCCNC(=O)COCCOCCNC(=O)COCCOCCNC(=O)CC[C@H](NC(=O)CCCCCCCCCCCCCCCCCCC(=O)O)C(=O)O)NC(=O)[C@H](CCC(N)=O)NC(=O)[C@H](C)NC(=O)[C@@H](NC(=O)[C@H](CCCCN)NC(=O)[C@H](CC(=O)O)NC(=O)[C@H](CC(C)C)NC(=O)C(C)(C)NC(=O)[C@@H](NC(=O)[C@H](CO)NC(=O)[C@H](Cc1ccc(O)cc1)NC(=O)[C@H](CC(=O)O)NC(=O)[C@H](CO)NC(=O)[C@@H](NC(=O)[C@H](Cc1ccccc1)NC(=O)[C@@H](NC(=O)CNC(=O)[C@H](CCC(=O)O)NC(=O)C(C)(C)NC(=O)[C@@H](N)Cc1ccc(O)cc1)[C@@H](C)O)[C@@H](C)O)[C@@H](C)CC)[C@@H](C)CC)C(C)C)C(=O)N[C@@H](C)C(=O)NCC(=O)NCC(=O)N1CCC[C@H]1C(=O)N[C@@H](CO)C(=O)N[C@@H](CO)C(=O)NCC(=O)N[C@@H](C)C(=O)N1CCC[C@H]1C(=O)N1CCC[C@H]1C(=O)N1CCC[C@H]1C(=O)N[C@@H](CO)C(N)=O [tirzepatide]
GE delay after chronic treatment (DIO C57/B6 mice): abolished after 14-day chronic treatment
weight loss during dietary restriction ([12]; 3 nmol/kg QD, 14 days, vehicle 15.2±1.2, pair fed 17.0±0.7): 22.4±1.3%
increase of fat utilization vs vehicle ([12]; during DR): more than 30%
energy expenditure during dietary restriction ([12]; reduction, indirect calorimetry): maintained similar to levels prior to DR

insulin icodec
geometric mean half-life (t½) [13]: 196 h

CN(C)C(=N)N=C(N)N [MET, metformin]
levels of yes-associated protein 1 (YAP) [14]: inhibited
cardiac functions as assessed by echocardiography and spiroergometry [15]: did not change
HbA1c ([15]; compared to placebo): reduced

transforming growth factor beta [TGF-β]
TNC expression in HCF [16]: upregulated TNC expression
